In ChEMBL document CHEMBL1150781, “High-level gentamicin resistance mediated by a Tn4001-like transposon in seven nonclonal hospital isolates of Streptococcus pasteurianus” (2007) one finds MIC data, which are given here for eight compounds.

What all share (type): functional
The subject of one assay is Streptococcus equinus. The assay is described as follows: Antibacterial activity against Streptococcus bovis ATCC 33317 by agar dilution method. The essentials:
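MIC read by agar dilution against S. bovis/S. pasteurianus, run to CLSI guidelines.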

Assay [1] deals with Streptococcus pasteurianus. The assay is described as follows: Antibacterial activity against high-level gentamicin resistant Streptococcus pasteurianus SB41 isolate carrying transposon-borne resistance gene [aac(6')Ie-aph(2'')Ia] by agar dilution method. The essentials:
(§1)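 MIC by agar dilution following CLSI guidelines; test organisms were clinical S. bovis/S. pasteurianus isolates recovered from blood cultures.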

In assay [2] the test system is Streptococcus pasteurianus. The assay is described as follows: Antibacterial activity against high-level gentamicin resistant Streptococcus pasteurianus SB40 isolate carrying transposon-borne resistance gene [aac(6')Ie-aph(2'')Ia] by agar dilution method. The method in brief:
as §1

For assay [3], the system named is Streptococcus pasteurianus. The assay is described as follows: Antibacterial activity against high-level gentamicin resistant Streptococcus pasteurianus SB33 isolate carrying transposon-borne resistance gene [aac(6')Ie-aph(2'')Ia] by agar dilution method. The method in brief: as §1
Assay [4] has as its system Streptococcus pasteurianus. The assay is described as follows: Antibacterial activity against high-level gentamicin resistant Streptococcus pasteurianus SB34 isolate carrying transposon-borne resistance gene [aac(6')Ie-aph(2'')Ia] by agar dilution method. The method in brief:
as §1

The subject of assay [5] is Streptococcus pasteurianus. The assay is described as follows: Antibacterial activity against high-level gentamicin resistant Streptococcus pasteurianus SB10 isolate carrying transposon-borne resistance gene [aac(6')Ie-aph(2'')Ia] by agar dilution method. The essentials: as §1
For another assay, the system named is Enterococcus faecalis. The assay is described as follows: Antimicrobial activity against Enterococcus faecalis ATCC 29212 by agar dilution method.
For assay [6], the system named is Streptococcus pasteurianus. The assay is described as follows: Antibacterial activity against high-level gentamicin resistant Streptococcus pasteurianus SB28 isolate carrying transposon-borne resistance gene [aac(6')Ie-aph(2'')Ia] by agar dilution method. The method in brief: as §1
Assay [7] relates to Streptococcus pasteurianus. The assay is described as follows: Antibacterial activity against high-level gentamicin resistant Streptococcus pasteurianus SB30 isolate carrying transposon-borne resistance gene [aac(6')Ie-aph(2'')Ia] by agar dilution method. The method in brief:
as §1

Each structure is given as a SMILES string. In brackets after ≈: the same amount, converted by molar mass. Bounds are passed on as bounds.

Take `CN(C)[C@@H]1C(O)=C(C(N)=O)C(=O)[C@@]2(O)C(O)=C3C(=O)c4c(O)cccc4[C@@](C)(O)[C@H]3C[C@@H]12` [TETRACYCLINE]: the MIC stood at 0.25 µg/mL (≈ 0.563 µM) in the assay on Streptococcus equinus; 256 µg/mL (≈ 576 µM) in assay [1]; 256 µg/mL (≈ 576 µM) in assay [2]; 256 µg/mL (≈ 576 µM) in [3]; 0.25 µg/mL (≈ 0.563 µM) in [4]; 128 µg/mL (≈ 288 µM) in assay [5]. Moreover, the values for the MIC (in the assay with Enterococcus faecalis; in assay [6]; in assay [7]) were 16 µg/mL (≈ 36 µM), 128 µg/mL (≈ 288 µM) and 128 µg/mL (≈ 288 µM), respectively.

Take `NC[C@H]1O[C@H](O[C@H]2[C@H](O)[C@@H](O[C@H]3O[C@H](CO)[C@@H](O)[C@H](N)[C@H]3O)[C@H](N)C[C@@H]2N)[C@H](O)[C@@H](O)[C@@H]1O` [KANAMYCIN]: the MIC was 128 µg/mL (≈ 264 µM) against Streptococcus equinus; more than 4100 µg/mL in assay [1]; more than 4100 µg/mL in assay [2]; 4100 µg/mL (≈ 8450 µM) in assay [3]; more than 4100 µg/mL in assay [4]; more than 4100 µg/mL in [5]. Besides, the MIC is 16 µg/mL (≈ 33 µM) with Enterococcus faecalis, more than 4100 µg/mL in assay [6] and 4100 µg/mL (≈ 8450 µM) in [7].

Consider `CN(C)c1ccc(O)c2c1C[C@H]1C[C@H]3[C@H](N(C)C)C(O)=C(C(N)=O)C(=O)[C@@]3(O)C(O)=C1C2=O` [MINOCYCLINE], for which the MIC in assay [1] was determined as 8 µg/mL (≈ 17.5 µM); in assay [2] it was 16 µg/mL (≈ 35 µM); in assay [3] it was 16 µg/mL (≈ 35 µM); in assay [4], 0.12 µg/mL (≈ 0.262 µM); in assay [5], 8 µg/mL (≈ 17.5 µM); in assay [6] it was 16 µg/mL (≈ 35 µM). The compound also registered a minimum inhibitory concentration (MIC) in [7] of 8 µg/mL (≈ 17.5 µM).

On to `CN[C@@H]1[C@H](O[C@H]2[C@H](O[C@H]3[C@H](O)[C@@H](O)[C@H](N=C(N)N)[C@@H](O)[C@@H]3N=C(N)N)O[C@@H](C)[C@]2(O)C=O)O[C@@H](CO)[C@H](O)[C@H]1O` [STREPTOMYCIN], for which the MIC against Streptococcus equinus is 64 µg/mL (≈ 110 µM); in assay [1], 32 µg/mL (≈ 55 µM); in [2] it was 32 µg/mL (≈ 55 µM); in assay [3] it was 32 µg/mL (≈ 55 µM); in assay [4], 32 µg/mL (≈ 55 µM); in assay [5], 32 µg/mL (≈ 55 µM). Moreover, the MIC against Enterococcus faecalis worked out at 32 µg/mL (≈ 55 µM); in assay [6] it was 64 µg/mL (≈ 110 µM); in [7] it was 64 µg/mL (≈ 110 µM).

As to `CC[C@H]1OC(=O)[C@H](C)[C@@H](O[C@H]2C[C@@](C)(OC)[C@@H](O)[C@H](C)O2)[C@H](C)[C@@H](O[C@@H]2O[C@H](C)C[C@H](N(C)C)[C@H]2O)[C@](C)(O)C[C@@H](C)C(=O)[C@H](C)[C@@H](O)[C@]1(C)O` [ERYTHROMYCIN], the MIC in the assay on Streptococcus equinus was 0.06 µg/mL (≈ 0.0818 µM); in [1] it was more than 512 µg/mL; in [2], more than 512 µg/mL; in [3], more than 512 µg/mL; in assay [4] it was more than 512 µg/mL; in assay [5], more than 512 µg/mL. Also, the MIC against Enterococcus faecalis is 2 µg/mL (≈ 2.73 µM); in [6], more than 512 µg/mL; in assay [7], more than 512 µg/mL.

For the compound `CCN[C@@H]1C[C@H](N)[C@@H](O[C@H]2OC(CN)=CC[C@H]2N)[C@H](O)[C@H]1O[C@H]1OC[C@](C)(O)[C@H](NC)[C@H]1O` [NETILMICIN], the MIC with Streptococcus equinus came out at 16 µg/mL (≈ 33.6 µM); in assay [1], 8 µg/mL (≈ 16.8 µM); in assay [2], 16 µg/mL (≈ 33.6 µM); in assay [3], 16 µg/mL (≈ 33.6 µM); in assay [4], 32 µg/mL (≈ 67.3 µM); in assay [5], 64 µg/mL (≈ 135 µM). Besides, the values for the MIC (with Enterococcus faecalis; in assay [6]; in assay [7]) were 4 µg/mL (≈ 8.41 µM), 512 µg/mL (≈ 1080 µM) and 128 µg/mL (≈ 269 µM), respectively.

In the case of `NCC[C@H](O)C(=O)N[C@@H]1C[C@H](N)[C@@H](O[C@H]2O[C@H](CN)[C@@H](O)[C@H](O)[C@H]2O)[C@H](O)[C@H]1O[C@H]1O[C@H](CO)[C@@H](O)[C@H](N)[C@H]1O` [AMIKACIN], the MIC against Streptococcus equinus is 64 µg/mL (≈ 109 µM); in assay [1], 32 µg/mL (≈ 54.6 µM); in assay [2] it was 32 µg/mL (≈ 54.6 µM); in assay [3], 32 µg/mL (≈ 54.6 µM); in [4] it was 32 µg/mL (≈ 54.6 µM); in assay [5] it was 64 µg/mL (≈ 109 µM). Moreover, the results for the MIC (in the assay with Enterococcus faecalis; in assay [6]; in assay [7]) were 64 µg/mL (≈ 109 µM), 512 µg/mL (≈ 874 µM) and 128 µg/mL (≈ 219 µM), respectively.

For `CCC[C@@H]1C[C@@H](C(=O)N[C@@H]([C@H]2O[C@H](SC)[C@H](O)[C@@H](O)[C@H]2O)[C@H](C)Cl)N(C)C1` [CLINDAMYCIN], the MIC in the assay with Streptococcus equinus is less than 0.03 µg/mL; in assay [1] it was 512 µg/mL (≈ 1200 µM); in assay [2] it was 512 µg/mL (≈ 1200 µM); in assay [3] it was 512 µg/mL (≈ 1200 µM); in [4], 128 µg/mL (≈ 301 µM); in assay [5], 256 µg/mL (≈ 602 µM). Moreover, the MIC with Enterococcus faecalis is 4 µg/mL (≈ 9.41 µM); in assay [6], 16 µg/mL (≈ 37.6 µM); in assay [7], 0.5 µg/mL (≈ 1.18 µM).
